Source: ChEMBL document CHEMBL1811802, “Synthesis and significant cytostatic activity of 7-hetaryl-7-deazaadenosines” (J Med Chem, 2011)

Tests used:
[1] = system: DU-145; assay: Cytostatic activity against human DU145 cells after 5 days by SRB assay; assay type: functional; details: DU-145, 120 h
Summary of the method: (§1)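 Cells seeded per line density, overnight at 37 °C; day-zero plate TCA-fixed. 5-fold serial dilutions added, 5-day incubation; TCA fixation, 0.057% SRB in 1% acetic acid 30 min, dye dissolved in 10 mM Tris pH 10.5, A500. Growth relative to day-zero and untreated; GIC50 from sigmoidal dose–response fit; mean of two independent experiments.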

[2] = system: DU-145; assay: Metabolic stability in human DU145 cells assessed as sodium ((2R,3S,4R,5R)-5-(4-amino-7H-pyrrolo[2,3-d]pyrimidin-7-yl)-3,4-dihydroxytetrahydrofuran-2-yl)methyl hydrogentriphosphate-NTP formation per million of cells at 10 uM after 6 hrs by LC/MS/MS analysis; assay type: ADME, cell-based; details: du-145, 6 h
Summary of the method: (§2)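 Du145 seeded at 60% confluence in MEM/10% FBS; next day exposed to 10 μM compound for 6 or 24 h. Cells trypsinized, extracted in 70% MeOH, dried, resuspended in 1 mM ammonium phosphate pH 8.5. Nucleoside, NMP and NTP quantified by ion-pairing (dimethylhexylamine) LC/MS/MS against untreated-cell-extract standard curves; pmol per million cells.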

[3] = system: DU-145; assay: Metabolic stability in human DU145 cells assessed as sodium ((2R,3S,4R,5R)-5-(4-amino-7H-pyrrolo[2,3-d]pyrimidin-7-yl)-3,4-dihydroxytetrahydrofuran-2-yl)methyl hydrogentriphosphate-NTP formation per million of cells at 10 uM after 24 hrs by LC/MS/MS analysis; assay type: ADME, cell-based; details: du-145, 24 h; summary of the method: as §2
[4] = system: DU-145; assay: Metabolic stability in human DU145 cells assessed as sodium ((2R,3S,4R,5R)-5-(4-amino-7H-pyrrolo[2,3-d]pyrimidin-7-yl)-3,4-dihydroxytetrahydrofuran-2-yl)methyl hydrogenphosphate-NMP formation per million of cells at 10 uM after 24 hrs by LC/MS/MS analysis; assay type: ADME, cell-based; details: du-145, 24 h; summary of the method: as §2
[5] = system: MT4; assay: Cytostatic activity against human MT4 cells after 5 days by SRB assay; assay type: functional; details: MT4, 120 h
[6] = system: PC-3; assay: Cytostatic activity against human PC3 cells after 5 days by SRB assay; assay type: functional; details: PC-3, 120 h; summary of the method: as §1
[7] = system: HCT-116; assay: Cytostatic activity against human HCT116 cells after 5 days by SRB assay; assay type: functional; details: HCT-116, 120 h; summary of the method: as §1
[8] = system: HCT-15; assay: Cytostatic activity against human HCT15 cells after 5 days by SRB assay; assay type: functional; details: HCT-15, 120 h; summary of the method: as §1
[9] = system: DU-145; assay: Metabolic stability in human DU145 cells assessed as nucleoside formation per million of cells at 10 uM after 6 hrs by LC/MS/MS analysis; assay type: ADME, cell-based; details: du-145, 6 h; summary of the method: as §2
[10] = Cytotoxicity against human HeLaS3 cells after 3 days by XTT assay; assay type: functional, cell-based; details: HeLa S3, 72 h
Summary of the method: (§3)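 Suspension-grown cell lines, 3-day compound incubation; viability read by XTT metabolic assay; IC50 averaged from four independent experiments.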

[11] = Cytostatic activity against human Hs578 cells after 5 days by SRB assay; assay type: functional; details: Hs578, 120 h; summary of the method: as §1
[12] = system: BT-549; assay: Cytostatic activity against human BT549 cells after 5 days by SRB assay; assay type: functional; details: BT-549, 120 h; summary of the method: as §1
[13] = system: CCRF-CEM; assay: Cytotoxicity against human CCRF-CEM cells after 3 days by XTT assay; assay type: functional, cell-based; details: 72 h; summary of the method: as §3
[14] = system: NCI-H23; assay: Cytostatic activity against human NCI-H23 cells after 5 days by SRB assay; assay type: functional; details: NCI-H23, 120 h; summary of the method: as §1
[15] = system: HL-60; assay: Cytotoxicity against human HL60 cells after 3 days by XTT assay; assay type: functional, cell-based; details: HL-60, 72 h; summary of the method: as §3
[16] = target: Adenosine kinase (Homo sapiens, UniProt P55263); assay: Inhibition of human ADK using [3H]-adenosine by scintillation counting
[17] = system: A549; assay: Cytostatic activity against human A549 cells after 5 days by SRB assay; assay type: functional; details: A549, 120 h; summary of the method: as §1
[18] = system: DU-145; assay: Metabolic stability in human DU145 cells assessed as nucleoside formation per million of cells at 10 uM after 24 hrs by LC/MS/MS analysis; assay type: ADME, cell-based; details: du-145, 24 h; summary of the method: as §2
[19] = system: DU-145; assay: Metabolic stability in human DU145 cells assessed as sodium ((2R,3S,4R,5R)-5-(4-amino-7H-pyrrolo[2,3-d]pyrimidin-7-yl)-3,4-dihydroxytetrahydrofuran-2-yl)methyl hydrogenphosphate-NMP formation per million of cells at 10 uM after 6 hrs by LC/MS/MS analysis; assay type: ADME, cell-based; details: du-145, 6 h; summary of the method: as §2
[20] = system: SK-OV-3; assay: Cytotoxicity against human SKOV3 cells after 3 days by MTT assay; assay type: functional, cell-based; details: SK-OV-3, 72 h
[21] = system: MAT-Ly-Lu; assay: Cytotoxicity against rat MAT-LyLu cells after 3 days by MTT assay; assay type: functional, cell-based; details: 72 h
[22] = system: L1210; assay: Cytotoxicity against mouse L1210 cells after 3 days by MTT assay; assay type: functional, cell-based; details: L1210, 72 h
[23] = system: BV-173; assay: Cytotoxicity against human BV173 cells after 3 days by MTT assay; assay type: functional, cell-based; details: BV-173, 72 h
[24] = system: HeLa; assay: Cytotoxicity against human HeLa cells after 3 days by MTT assay; assay type: functional, cell-based; details: 72 h
[25] = system: SK-N-AS; assay: Cytotoxicity against human SK-N-AS cells after 3 days by MTT assay; assay type: functional, cell-based; details: 72 h
[26] = system: C6; assay: Cytotoxicity against rat C6 cells after 3 days by MTT assay; assay type: functional, cell-based; details: C6, 72 h
[27] = system: LNCaP; assay: Cytotoxicity against human LNCAP cells after 3 days by MTT assay; assay type: functional, cell-based; details: 72 h
[28] = system: MCF7; assay: Cytotoxicity against human MCF7 cells after 3 days by MTT assay; assay type: functional, cell-based; details: MCF7, 72 h
[29] = Cytotoxicity against mouse P388D1 cells after 3 days by MTT assay; assay type: functional, cell-based; details: P388D1, 72 h
[30] = system: MDA-MB-231; assay: Cytotoxicity against human MDA-MB-231 cells after 3 days by MTT assay; assay type: functional, cell-based; details: MDA-MB-231, 72 h
[31] = system: K562; assay: Cytotoxicity against human K562 cells after 3 days by MTT assay; assay type: functional, cell-based; details: K562, 72 h
[32] = system: BJ; assay: Cytotoxicity against human BJ cells after 3 days by MTT assay; assay type: cell-based; details: 72 h
[33] = Cytotoxicity against human NCI-H146 cells after 3 days by MTT assay; assay type: functional, cell-based; details: NCI-H146, 72 h
[34] = system: CT26; assay: Cytotoxicity against mouse CT26 cells after 3 days by MTT assay; assay type: functional, cell-based; details: CT26, 72 h
[35] = system: EL4; assay: Cytotoxicity against mouse EL4 cells after 3 days by MTT assay; assay type: functional, cell-based; details: EL4, 72 h
[36] = Cytotoxicity against human U87MG cells after 3 days by MTT assay; assay type: functional, cell-based, U-87MG ATCC; details: U-87 MG, 72 h
[37] = Cytotoxicity against human CEM-DNR-bulk cells after 3 days by MTT assay; assay type: functional, cell-based; details: 72 h
[38] = system: PC-3; assay: Cytotoxicity against human PC3 cells after 3 days by MTT assay; assay type: functional, cell-based; details: PC-3, 72 h
[39] = system: HT-29; assay: Cytotoxicity against human HT-29 cells after 3 days by MTT assay; assay type: functional, cell-based; details: HT-29, 72 h
[40] = system: BT-549; assay: Cytotoxicity against human BT549 cells after 3 days by MTT assay; assay type: functional, cell-based; details: BT-549, 72 h
[41] = system: HCT-116; assay: Cytotoxicity against human HCT116 cells after 3 days by MTT assay; assay type: functional, cell-based; details: HCT-116, 72 h
[42] = system: SK-MEL-2; assay: Cytotoxicity against human SK-MEL-2 cells after 3 days by MTT assay; assay type: functional, cell-based; details: SK-MEL-2, 72 h
[43] = system: HPAC; assay: Cytotoxicity against human HPAC cells after 3 days by MTT assay; assay type: functional, cell-based; details: 72 h
[44] = system: K562; assay: Cytotoxicity against human paclitaxel resistant K562 cells after 3 days by MTT assay; assay type: functional, cell-based; details: K562, 72 h
[45] = Cytotoxicity against human MES-SA cells after 3 days by MTT assay; assay type: functional, cell-based; details: 72 h
[46] = Inhibition of RNA polymerase 2 in human HeLaScribe nuclear extracts after 1 hr; details: read-out: IC50
Summary of the method: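 HeLaScribe nuclear extract transcription with CMV(+) template DNA, 3 mM MgCl2, 400 μM CTP/GTP/UTP, 25 μM [33P]ATP. Inhibitor preincubated 5 min at 30 °C, then 1 h at 30 °C. Products run on 6% urea–polyacrylamide gel; full-length transcript quantified; IC50 is 50% product decrease.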

Sequence of Adenosine kinase (P55263 whole entry): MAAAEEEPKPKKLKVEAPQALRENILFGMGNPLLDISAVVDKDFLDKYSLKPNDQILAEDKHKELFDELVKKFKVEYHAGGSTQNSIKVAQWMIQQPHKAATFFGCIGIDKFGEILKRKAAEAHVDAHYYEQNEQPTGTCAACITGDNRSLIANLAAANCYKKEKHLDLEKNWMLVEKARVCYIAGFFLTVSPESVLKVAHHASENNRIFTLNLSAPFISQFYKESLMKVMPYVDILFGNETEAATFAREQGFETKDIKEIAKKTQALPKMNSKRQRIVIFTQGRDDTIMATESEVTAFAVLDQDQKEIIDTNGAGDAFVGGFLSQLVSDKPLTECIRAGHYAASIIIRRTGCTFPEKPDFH

SMILES	GI50 [1]	GI50 [5]	GI50 [6]	GI50 [7]	IC50 [10]	GI50 [11]	GI50 [12]	IC50 [13]	GI50 [14]	IC50 [15]	IC50 [16]	GI50 [17]	IC50 [20]	IC50 [21]	IC50 [22]	IC50 [23]	IC50 [24]	IC50 [25]	IC50 [26]	IC50 [27]	further results
Nc1ncnc2c1c(-c1ccccc1)cn2[C@@H]1O[C@H](CO)[C@@H](O)[C@H]1O	> 20000 nM	> 20000 nM	> 20000 nM	> 20000 nM	> 10000 nM	> 20000 nM	> 20000 nM	> 10000 nM	> 20000 nM	> 10000 nM	> 5000 nM	> 20000 nM	–	–	–	–	–	–	–	–	Stability [2]: 0.13 pmol; Stability [3]: 0.27 pmol; Stability [4]: 6.68 pmol; GI50 [8]: > 20000 nM; Stability [9]: 32.91 pmol; Stability [18]: 68.8 pmol; Stability [19]: 6.23 pmol
Nc1ncnc2c1c(-c1ccsc1)cn2[C@@H]1O[C@H](CO)[C@@H](O)[C@H]1O	97 nM	124 nM	1320 nM	7 nM	60 nM	50 nM	28 nM	110 nM	73 nM	6620 nM	> 5000 nM	16 nM	> 10000 nM	525 nM	199 nM	29 nM	124 nM	> 10000 nM	8290 nM	68 nM	IC50 [28]: 7250 nM; IC50 [29]: 76 nM; IC50 [30]: 82 nM; IC50 [31]: 67 nM; IC50 [32]: > 10000 nM; IC50 [33]: > 10000 nM; IC50 [34]: 225 nM; IC50 [35]: > 10000 nM; IC50 [36]: > 10000 nM; IC50 [37]: 110 nM; IC50 [38]: > 10000 nM; IC50 [39]: 184 nM; IC50 [40]: 120 nM; IC50 [41]: 194 nM; IC50 [42]: > 10000 nM; IC50 [43]: 110 nM; IC50 [44]: 93 nM; IC50 [45]: 76 nM
Nc1ncnc2c1c(-c1ccsc1)cn2[C@@H]1O[C@H](COP(=O)(O)OP(=O)(O)OP(=O)(O)O)[C@@H](O)[C@H]1O	–	–	–	–	–	–	–	–	–	–	–	–	–	–	–	–	–	–	–	–	IC50 [46]: 91000 nM
Nc1ncnc2c1c(-c1cn[nH]c1)cn2[C@@H]1O[C@H](CO)[C@@H](O)[C@H]1O	–	110 nM	14 nM	970 nM	220 nM	12 nM	50 nM	560 nM	144 nM	> 25000 nM	50 nM	192 nM	> 10000 nM	> 10000 nM	258 nM	9780 nM	185 nM	> 10000 nM	538 nM	9550 nM	IC50 [28]: > 10000 nM; IC50 [29]: 93 nM; IC50 [30]: > 10000 nM; IC50 [31]: 9830 nM; IC50 [32]: > 10000 nM; IC50 [33]: > 10000 nM; IC50 [34]: 396 nM; IC50 [35]: > 10000 nM; IC50 [36]: > 10000 nM; IC50 [37]: 104 nM; IC50 [38]: > 10000 nM; IC50 [39]: 136 nM; IC50 [40]: 108 nM; IC50 [41]: > 10000 nM; IC50 [42]: > 10000 nM; IC50 [43]: 141 nM; IC50 [44]: 92 nM; IC50 [45]: 7740 nM
